Results taken from article PMC6430714 (Journal of the American Chemical Society, 2018).
≈ marks a conversion by molar mass, not a printed value.

Columns and labels:
[1] = system: S. aureus biofilms (MSSA and two MRSA strains); experiment: MBEC, summarised over the S. aureus strains; type: cell-based, Staphylococcus aureus; settings: TSB; range as stated in text (Table 1, Table SI-1)
MRSA USA300 LAC biofilms = experiment: Murine skin wound excisional biofilm model; type: in vivo, C57BL/6 mice; settings: topical 0.05%, 5 h; not statistically significant
MRSA (USA400 MW2) = experiment: Minimum inhibitory concentration, broth microdilution; type: cell-based; settings: Staphylococcus aureus
MRSA USA400 MW2 biofilms = experiment: Confocal microscopy of biofilms, SYTO 9/PI live/dead staining; type: cell-based, Staphylococcus aureus; settings: 80 μM, 5 h treatment in TSB, 48 h biofilms, SYTO 9/PI fluorescence
In short: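 USA400 MW2 grown in TSB with shaking at 37 °C to stationary phase, then adjusted in TSB to 1 × 10^7 CFU/mL. Eight-well chambered coverglass coated with 50 μg/mL fibronectin for 30 min at room temperature and PBS-washed twice. Biofilms grown statically, humidified, 37 °C, 48 h, then PBS-washed twice. Stained with SYTO 9 (all cells) and PI (dead cells) in TSB; 10× compound solution added.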

MSSA (29213) = experiment: Minimum inhibitory concentration, broth microdilution; type: cell-based; settings: Staphylococcus aureus
MRSA (USA300 LAC) = experiment: as above; type: cell-based; settings: Staphylococcus aureus
S. aureus strain 29213 = experiment: Resistance evolution experiment; type: cell-based, Staphylococcus aureus; settings: 14 day period, strain 29213, daily passage from 1/2 MIC well
In short: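 An MIC assay on strain 29213 was repeated daily for 14 days, each incubated 24 h at 37 °C. Colonies from TSA were suspended in PBS to OD600 0.1 and diluted 1:100 in Mueller–Hinton broth. Inoculum was added to 2-fold serial dilutions of test compound in MHB. MIC was the lowest concentration with no growth by OD600.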

SMILES | MBEC range over the S. aureus strains [1] | fold reduction in median CFU/wound compared to untreated mice (MRSA USA300 LAC biofilms) | MIC (MRSA (USA400 MW2)) | viable biofilm bacteria (MRSA USA400 MW2 biofilms) | MIC (MSSA (29213)) | MIC (MRSA (USA300 LAC)) | fold increase in MIC over serial passage (S. aureus strain 29213)
CN[C@H]1C(=O)N[C@@H]2Cc3ccc(cc3)Oc3cc4cc(c3O[C@@H]3O[C@H](C(=O)O)[C@@H](O)[C@H](O)[C@H]3NC(=O)CCCCCCCCC(C)C)Oc3ccc(cc3Cl)[C@@H](O)[C@@H]3NC(=O)[C@H](NC(=O)[C@@H]4NC(=O)[C@@H](NC2=O)c2cc(cc(O)c2Cl)Oc2cc1ccc2O)c1ccc(O)c(c1)-c1c(O[C@H]2O[C@H](CO)[C@@H](O)[C@H](O)[C@@H]2O)cc(O)cc1[C@@H](C(=O)NCCCN(C)C)NC3=O [dalbavancin] | 8 to 20 µM | – | – | – | – | – | –
CN[C@H](CC(C)C)C(=O)N[C@H]1C(=O)N[C@@H](CC(N)=O)C(=O)N[C@H]2C(=O)N[C@H]3C(=O)N[C@H](C(=O)N[C@H](C(=O)O)c4cc(O)cc(O)c4-c4cc3ccc4O)[C@H](O[C@H]3C[C@](C)(N)[C@@H](O)[C@H](C)O3)c3ccc(c(Cl)c3)Oc3cc2cc(c3O[C@@H]2O[C@H](CO)[C@@H](O)[C@H](O)[C@H]2O[C@H]2C[C@](C)(NCc3ccc(-c4ccc(Cl)cc4)cc3)[C@@H](O)[C@H](C)O2)Oc2ccc(cc2Cl)[C@H]1O [Oritavancin] | 12 to 32 µM | – | – | – | – | – | –
CN[C@H](CC(C)C)C(=O)N[C@H]1C(=O)N[C@@H](CC(N)=O)C(=O)N[C@H]2C(=O)N[C@H]3C(=O)N[C@H](C(=O)N[C@H](C(=O)O)c4cc(O)cc(O)c4-c4cc3ccc4O)[C@H](O)c3ccc(c(Cl)c3)Oc3cc2cc(c3O[C@@H]2O[C@H](CO)[C@@H](O)[C@H](O)[C@H]2O[C@H]2C[C@](C)(N)[C@H](O)[C@H](C)O2)Oc2ccc(cc2Cl)[C@H]1O [V, vancomycin] | – | 6 fold | 0.5 µM (≈ 0.725 µg/mL) | 65% | 0.5 µM (≈ 0.725 µg/mL) | 0.5 µM (≈ 0.725 µg/mL) | 4 fold
